Data reported in ChEMBL document CHEMBL4339256, “Antibacterial Salinaphthoquinones from a Strain of the Bacterium Salinispora arenicola Recovered from the Marine Sediments of St. Peter and St. Paul Archipelago, Brazil” (2019).
The source made the active and inactive calls. The rule behind the calls is not given here.

Key:
[1] = test system: Staphylococcus aureus; experiment: Antimicrobial activity against methicillin-resistant Staphylococcus aureus ATCC 43300 assessed as inhibition of microbial growth incubated for 24 hrs by broth microdilution assay; format: functional
Method in brief: (§1)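 Strains pre-grown on Mueller Hinton agar 24 h at 35 ± 2 °C aerobically; colonies suspended in 0.85% NaCl, then diluted in Mueller Hinton broth to a final 5 × 10^5 CFU/mL. Broth microdilution per CLSI (2015) with 2-fold serial compound dilutions; rifampicin positive control. Incubated as above; MIC read as lowest concentration with no visible growth.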

[2] = test system: Enterococcus faecalis; experiment: Antimicrobial activity against vancomycin-resistant Enterococcus faecalis ATCC 51212 assessed as inhibition of microbial growth incubated for 24 hrs by broth microdilution assay; format: functional; method in brief: as §1
[3] = test system: Enterococcus faecalis; experiment: Antimicrobial activity against Enterococcus faecalis ATCC 29212 assessed as inhibition of microbial growth incubated for 24 hrs by broth microdilution assay; format: functional
Method in brief: (§2)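 Strains first grown on Mueller Hinton agar 24 h at 35 ± 2 °C, aerobic. Colonies were suspended in sterile 0.85% (w/v) NaCl and diluted into Mueller Hinton broth to a final 5 × 10^5 CFU/mL. Broth microdilution followed CLSI (2015), with 2-fold serial dilutions of compound and rifampicin as positive control. Plates were incubated under the same conditions. MIC was read as the lowest concentration with no visible growth.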

[4] = test system: Staphylococcus aureus; experiment: Antimicrobial activity against Staphylococcus aureus ATCC 29213 assessed as inhibition of microbial growth incubated for 24 hrs by broth microdilution assay; format: functional; method in brief: as §2
[5] = test system: Escherichia coli; experiment: Antimicrobial activity against Escherichia coli ATCC 25922 assessed as inhibition of microbial growth incubated for 24 hrs by broth microdilution assay; format: functional, organism-based; method in brief: as §2

SMILES | MIC ([1]; ATCC 43300, 24 h) | MIC ([2]; ATCC 51212, 24 h) | MIC ([3]; ATCC 29212, 24 h) | MIC ([4]; ATCC 29213, 24 h) | MIC [1] | MIC [2] | MIC [3] | MIC [4] | MIC [5]
CC(=O)CC1(C)Oc2c(C)cc3c(c2C1=O)C(=O)C=C(N)C3=O (stereo unspecified) | 125 µg/mL | 125 µg/mL | 125 µg/mL | 125 µg/mL | – | – | – | – | –
Cc1cc2c(c(C(=O)[C@@H](C)C3OC4[C@H](C)C(OC(=O)[C@H]4C)C3C)c1O)C(=O)C=C(N)C2=O (stereo partly specified) | – | – | – | – | inactive | inactive | inactive | inactive | –
Cc1cc(C)c(=O)oc1-c1c(O)c(C)cc2c1C(=O)C=C(N)C2=O | 62 µg/mL | 125 µg/mL | 16 µg/mL | 31 µg/mL | – | – | – | – | inactive
Cc1cc(C)c(=O)oc1-c1c(O)c(C)cc2c1C(=O)C(N)=CC2=O | – | – | 125 µg/mL | – | inactive | inactive | – | inactive | –
CO[C@H]1/C=C/O[C@@]2(C)Oc3c(C)c(O)c4c(O)c(c(/C=N/N5CCN(C)CC5)c(O)c4c3C2=O)NC(=O)/C(C)=C\C=C\[C@H](C)[C@H](O)[C@@H](C)[C@@H](O)[C@@H](C)[C@H](OC(C)=O)[C@@H]1C [RIFAMPIN] | ≤ 0.03 µg/mL | ≤ 0.03 µg/mL | ≤ 0.03 µg/mL | ≤ 0.03 µg/mL | – | – | – | – | –
Cc1cc2c(c(O)c1O)C(=O)C=C(N)C2=O | – | – | 16 µg/mL | – | inactive | inactive | – | inactive | inactive
